In ChEMBL document CHEMBL1139226, “Partial retro-inverso, retro, and inverso modifications of hydrazide linked bifunctional peptides for opioid and cholecystokinin (CCK) receptors” (J Med Chem, 2007):

How the values were obtained:
[1] = biological target: T1, Gastrin/cholecystokinin type B receptor (Homo sapiens, UniProt P32239); test: Activity at human CCK2 receptor expressed in HEK293 cells assessed as level of [3H]inositol produced relative to control; format: functional, cell-based
T1 sequence (P32239 whole entry): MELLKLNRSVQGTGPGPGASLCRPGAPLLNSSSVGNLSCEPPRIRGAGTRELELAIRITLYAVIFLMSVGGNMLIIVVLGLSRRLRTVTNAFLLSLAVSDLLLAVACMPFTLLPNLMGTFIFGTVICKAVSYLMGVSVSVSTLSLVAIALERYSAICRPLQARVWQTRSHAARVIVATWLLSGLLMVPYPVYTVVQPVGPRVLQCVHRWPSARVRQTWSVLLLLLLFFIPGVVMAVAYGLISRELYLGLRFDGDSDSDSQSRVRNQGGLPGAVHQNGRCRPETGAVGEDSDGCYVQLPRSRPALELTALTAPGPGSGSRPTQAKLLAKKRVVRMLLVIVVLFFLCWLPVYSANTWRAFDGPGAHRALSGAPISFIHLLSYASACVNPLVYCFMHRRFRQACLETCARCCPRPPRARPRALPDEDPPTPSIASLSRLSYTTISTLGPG

[2] = biological target: T2, Mu-type opioid receptor (Rattus norvegicus, UniProt P33535); test: (§1) Activity at rat mu opioid receptor expressed in CHO cells by [35S]GTPgammaS binding assay; format: functional, cell-based
Method in brief: (§2)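 Receptors expressed in CHO cells; agonist-stimulated GTP-γ-S binding reported as net total bound/basal binding × 100. Log EC50 from nonlinear regression of at least two independent experiments.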

[3] = biological target: T3, Delta-type opioid receptor (Homo sapiens, UniProt P41143); test: Activity at human delta opioid receptor expressed in CHO cells by [35S]GTP-gamma-S binding assay; format: functional, cell-based; settings: for Log IC50: cho; method in brief: as §2
[4] = biological target: Mu-type opioid receptor (Rattus norvegicus) (UniProt P33535); test: as §1; format: functional, cell-based; method in brief: as §2
[5] = biological target: T2, Mu-type opioid receptor; test: Displacement of [3H]DAMGO from rat mu opioid receptor expressed in HN9.10 cells; format: cell-based
[6] = biological target: Delta-type opioid receptor (Mus musculus, UniProt P32300); test: Activity at delta opioid receptor in ICR mouse by MVD assay; format: functional, tissue-based
Method in brief: (§3)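 Electrically stimulated isolated tissue; value is concentration giving 50% inhibition of muscle contraction.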

[7] = biological target: T4, Cholecystokinin receptor type A (Homo sapiens, UniProt P32238); test: Displacement of [125I]CCK8-SO3 from human CCK1 receptor expressed in HEK293 cells; format: cell-based
T4 sequence (P32238 whole entry): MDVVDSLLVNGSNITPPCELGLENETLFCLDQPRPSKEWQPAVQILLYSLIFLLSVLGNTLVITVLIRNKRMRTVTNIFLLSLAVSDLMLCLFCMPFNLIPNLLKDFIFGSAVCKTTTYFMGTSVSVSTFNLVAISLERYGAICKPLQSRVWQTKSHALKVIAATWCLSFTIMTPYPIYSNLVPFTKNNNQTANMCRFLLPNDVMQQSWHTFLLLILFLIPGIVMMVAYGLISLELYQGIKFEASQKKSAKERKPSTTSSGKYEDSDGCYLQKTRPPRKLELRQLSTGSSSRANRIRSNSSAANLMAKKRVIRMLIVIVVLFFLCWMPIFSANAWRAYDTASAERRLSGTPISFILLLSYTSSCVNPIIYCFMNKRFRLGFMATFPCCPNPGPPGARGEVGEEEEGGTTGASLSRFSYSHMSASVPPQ

[8] = biological target: T1, Gastrin/cholecystokinin type B receptor; test: Displacement of [125I]CCK8-SO3 from human CCK2 receptor expressed in HEK293 cells; format: cell-based
[9] = biological target: Mu-type opioid receptor (Cavia porcellus, UniProt P97266); test: Activity at mu opioid receptor assessed as contraction of electrically-stimulated Hartley guinea pig ileum; format: functional, tissue-based; method in brief: as §3
[10] = biological target: T3, Delta-type opioid receptor; test: Displacement of [3H]DPDPE from human delta opioid receptor expressed in HN9.10 cells; format: cell-based

T3 sequence (P41143 whole entry): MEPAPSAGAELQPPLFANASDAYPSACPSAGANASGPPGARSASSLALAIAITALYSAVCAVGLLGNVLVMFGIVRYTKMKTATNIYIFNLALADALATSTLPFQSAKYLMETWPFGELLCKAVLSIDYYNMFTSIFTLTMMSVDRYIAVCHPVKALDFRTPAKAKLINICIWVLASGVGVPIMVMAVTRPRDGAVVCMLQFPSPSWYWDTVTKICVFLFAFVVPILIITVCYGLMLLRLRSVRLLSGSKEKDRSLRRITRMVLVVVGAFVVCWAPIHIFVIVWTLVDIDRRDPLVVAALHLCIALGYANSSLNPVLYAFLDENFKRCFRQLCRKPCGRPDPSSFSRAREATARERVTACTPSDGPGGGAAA
Chain of Mu-type opioid receptor (Rattus norvegicus) (P33535 whole entry): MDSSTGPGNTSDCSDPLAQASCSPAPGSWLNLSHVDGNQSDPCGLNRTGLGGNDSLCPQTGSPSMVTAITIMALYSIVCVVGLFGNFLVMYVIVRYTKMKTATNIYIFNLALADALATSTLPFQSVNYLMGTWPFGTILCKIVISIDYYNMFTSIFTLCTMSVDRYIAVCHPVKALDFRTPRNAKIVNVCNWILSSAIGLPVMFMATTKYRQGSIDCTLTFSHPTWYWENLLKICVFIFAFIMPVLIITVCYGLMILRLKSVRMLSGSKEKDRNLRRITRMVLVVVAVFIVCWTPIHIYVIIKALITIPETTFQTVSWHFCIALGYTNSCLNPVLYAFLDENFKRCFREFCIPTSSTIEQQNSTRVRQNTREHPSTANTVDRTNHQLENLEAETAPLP
T2 sequence (P33535 whole entry): as above
Chain of Mu-type opioid receptor (Cavia porcellus, UniProt P97266) (P97266 whole entry): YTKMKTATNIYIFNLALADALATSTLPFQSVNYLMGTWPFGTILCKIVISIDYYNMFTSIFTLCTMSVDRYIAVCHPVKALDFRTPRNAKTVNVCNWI
Chain of Delta-type opioid receptor (Mus musculus, UniProt P32300) (P32300 whole entry): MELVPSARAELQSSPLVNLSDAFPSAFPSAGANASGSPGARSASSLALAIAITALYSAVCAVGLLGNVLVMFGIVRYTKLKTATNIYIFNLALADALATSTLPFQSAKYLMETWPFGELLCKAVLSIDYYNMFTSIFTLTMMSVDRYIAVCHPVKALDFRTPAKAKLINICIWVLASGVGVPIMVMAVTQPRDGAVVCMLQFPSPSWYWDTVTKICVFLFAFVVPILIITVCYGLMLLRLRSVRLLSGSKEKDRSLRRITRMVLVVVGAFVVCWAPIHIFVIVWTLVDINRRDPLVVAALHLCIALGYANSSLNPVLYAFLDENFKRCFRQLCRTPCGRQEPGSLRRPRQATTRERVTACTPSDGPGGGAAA

SMILES	EC50 [1]	Log IC50 [1]	Log IC50 ([2]; cho)	Log IC50 [3]	Emax [4]	Emax [3]	IC50 [5]	Ki [5]	IC50 [6]	log EC50 [2]	Ki [7]	Ki [8]	EC50 [3]	IC50 [3]	IC50 [9]	IC50 [10]	Ki [10]	further results
CCCC[C@H](NC(=O)[C@@H](Cc1c[nH]c2ccccc12)NC(=O)OC(C)(C)C)C(=O)N[C@@H](CC(=O)O)C(=O)N[C@@H](Cc1ccccc1)C(=O)NNC(=O)[C@H](Cc1ccccc1)NC(=O)CNC(=O)[C@@H](C)NC(=O)[C@@H](N)Cc1ccc(O)cc1	0.016 µM	-7.8	-6.69	-7.13	–	–	–	–	–	–	–	–	–	–	–	–	–	–
CCCC[C@H](NC(=O)[C@@H](Cc1cc2ccccc2[nH]1)NC(=O)OC(C)(C)C)C(=O)N[C@@H](CC(=O)O)C(=O)N[C@@H](Cc1ccccc1)C(=O)NNC(=O)[C@H](Cc1ccccc1)NC(=O)CNC(=O)[C@@H](C)NC(=O)[C@@H](N)Cc1ccc(O)cc1	–	–	–	–	170%	100%	–	–	–	–	–	–	–	–	–	–	–	–
CCCC[C@@H](NC(=O)[C@H](Cc1cc2ccccc2[nH]1)NC(=O)OC(C)(C)C)C(=O)N[C@H](CC(=O)O)C(=O)N[C@H](Cc1ccccc1)C(=O)NNC(=O)[C@H](Cc1ccccc1)NC(=O)CNC(=O)[C@@H](C)NC(=O)[C@@H](N)Cc1ccc(O)cc1	–	–	–	–	106%	93%	0.0794 µM	0.034 µM	0.031 µM	-8.9	8.3 µM	> 10 µM	0.0084 µM	0.00832 µM	0.21 µM	0.0162 µM	0.0069 µM	EC50 [2]: 0.0013 µM
CCCC[C@H](NC(=O)[C@H](N)Cc1c[nH]c2ccccc12)C(=O)N[C@@H](CC(=O)O)C(=O)N[C@@H](Cc1ccccc1)C(=O)NNC(=O)[C@H](Cc1ccccc1)NC(=O)CNC(=O)[C@@H](C)NC(=O)[C@@H](N)Cc1ccc(O)cc1	0.0046 µM	-8.34	-8.02	-8.02	–	–	–	0.0005 µM	–	–	–	–	–	–	–	–	–	EC50 ([2]; cho): 0.096 µM
CCCC[C@H](NC(=O)[C@H](N)Cc1cc2ccccc2[nH]1)C(=O)N[C@@H](CC(=O)O)C(=O)N[C@@H](Cc1ccccc1)C(=O)NNC(=O)[C@H](Cc1ccccc1)NC(=O)CNC(=O)[C@@H](C)NC(=O)[C@@H](N)Cc1ccc(O)cc1	–	–	–	–	82%	64%	–	–	–	–	–	–	–	–	–	–	–	–
CCCC[C@@H](NC(=O)[C@@H](CC(=O)O)NC(=O)[C@@H](Cc1ccccc1)NC(=O)OC(C)(C)C)C(=O)N[C@@H](Cc1cc2ccccc2[nH]1)C(=O)NNC(=O)[C@H](Cc1ccccc1)NC(=O)CNC(=O)[C@@H](C)NC(=O)[C@@H](N)Cc1ccc(O)cc1	–	–	–	–	71%	99%	0.132 µM	0.056 µM	0.018 µM	-6.76	0.13 µM	1.1 µM	0.013 µM	0.0123 µM	0.53 µM	0.00912 µM	0.0039 µM	IC50 [7]: 0.132 µM; IC50 [8]: 1.1 µM
